Measurements published in ChEMBL document CHEMBL1123776, “Solid-phase synthesis and biological properties of psi [CH2NH] pseudopeptide analogues of a highly potent somatostatin octapeptide” (1987).

Experiments:
Rattus norvegicus [1] = organism: Rattus norvegicus; assay: Activity is measured as concentration producing 50% inhibition of growth hormone secretion in rats; assay type: functional
Method in brief: (§1)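 Primary cultures of male rat anterior pituitary cells were kept for 4 days and then exposed to peptide. GH in the medium was measured by radioimmunoassay. The EC50 (50% inhibition of GH secretion) was fitted with ALLFIT. Potency was expressed as the ratio to the EC50 of tetradecapeptide SRIF as reference standard.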

Rattus norvegicus [2] = organism: Rattus norvegicus; assay: Ability to inhibit growth hormone release in vitro in cultured rat anterior pituitary cells; assay type: functional, Pituitary gland cell; method in brief: as §1
Rattus norvegicus [3] = assay: Ability to inhibit growth hormone release in vivo in sodium pentobarbital anesthetized rats; assay type: functional
Method in brief: (§2)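 Male Sprague-Dawley rats anesthetized with sodium pentobarbital were given peptide, with saline and tetradecapeptide SRIF controls, at doses of 0.003–10 µg/100 g BW. Plasma GH was measured by radioimmunoassay. Values are mean ± SEM, with the number of rats per group given.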

Rattus norvegicus [4] = assay: Ability to inhibit growth hormone release in the anesthetized rats measured as plasma growth hormone at a dose of 0.01 ug/100 g BW; assay type: functional, organism-based; method in brief: as §2
Rattus norvegicus [5] = assay: Ability to inhibit growth hormone release in the anesthetized rats measured as plasma growth hormone at a dose of 0.1 ug/100 g BW; assay type: functional, organism-based; method in brief: as §2
Rattus norvegicus [6] = assay: Ability to inhibit growth hormone release in the anesthetized rats measured as plasma growth hormone at a dose of 1 ug/100 g BW; assay type: functional, organism-based; method in brief: as §2
Rattus norvegicus [7] = assay: Ability to inhibit growth hormone release in the anesthetized rats measured as plasma growth hormone ata dose of 0.01 ug/100 g BW; assay type: functional, organism-based; method in brief: as §2
Rattus norvegicus [8] = assay: Ability to inhibit growth hormone release in the anesthetized rats measured as plasma growth hormone at a dose of 10 ug/100 g; assay type: functional, organism-based; method in brief: as §2
Rattus norvegicus [9] = assay: Ability to inhibit growth hormone release in the anesthetized rats measured as plasma growth hormone at a dose of 0.2 ug/100 g BW; assay type: functional, organism-based; method in brief: as §2
Rattus norvegicus [10] = assay: Ability to inhibit growth hormone release in the anesthetized rats measured as plasma growth hormone at a dose of 0.6 ug/100 g BW; assay type: functional, organism-based; method in brief: as §2
Rattus norvegicus [11] = assay: Ability to inhibit growth hormone release in the anesthetized rats measured as plasma growth hormone at a dose of 10 ug/100 g BW; assay type: functional, organism-based; method in brief: as §2
Rattus norvegicus [12] = assay: Ability to inhibit growth hormone release in the anesthetized rats measured as plasma growth hormone at a dose of 0.03 ug/100 g BW; assay type: functional, organism-based; method in brief: as §2
Rattus norvegicus [13] = assay: Ability to inhibit growth hormone release in the anesthetized rats measured as plasma growth hormone at a dose of 0.09 ug/100 g BW; assay type: functional, organism-based; method in brief: as §2

Row | Compound | ED50 (Rattus norvegicus [1]) | Potency (Rattus norvegicus [2]) | Potency (Rattus norvegicus [3]) | Plasma GH (Rattus norvegicus [5]) | Plasma GH (Rattus norvegicus [6]) | also measured
1 | CC(C)[C@@H]1NC[C@H](CCCCN)NC(=O)[C@@H](Cc2c[nH]c3ccccc23)NC(=O)[C@H](Cc2ccc(O)cc2)NC[C@@H](NC(=O)[C@H](N)Cc2ccccc2)CSSC[C@@H](C(=O)N[C@H](C(N)=O)[C@@H](C)O)NC1=O | 6.3 nM | 0.98% | 65% |  |  | 
2 | CC(C)[C@@H]1NC[C@H](CCCCN)NC(=O)[C@@H](Cc2c[nH]c3ccccc23)NC(=O)[C@H](Cc2ccc(O)cc2)NC[C@@H](NC(=O)[C@H](N)Cc2ccc3ccccc3c2)CSSC[C@@H](C(=O)N[C@H](C(N)=O)[C@@H](C)O)NC1=O | 1.8 nM | 3.44% | 50% |  |  | 
3 | CC(C)[C@H]1NC[C@H](CCCCN)NC(=O)[C@@H](Cc2c[nH]c3ccccc23)NC(=O)[C@H](Cc2ccc(O)cc2)NC[C@@H](NC(=O)[C@@H](N)Cc2ccccc2)CSSC[C@H](C(=O)N[C@H](C(N)=O)[C@@H](C)O)NC1=O |  |  |  | 250 ng/mL | 124 ng/mL | Plasma GH (Rattus norvegicus [4]): 258 ng/mL
4 | CC(C)[C@@H]1NC(=O)[C@H](CCCCN)NC(=O)[C@@H](Cc2c[nH]c3ccccc23)NC(=O)[C@H](Cc2ccc(O)cc2)NC(=O)[C@@H](NC(=O)[C@H](N)Cc2ccccc2)CSSC[C@H](CN[C@H](C(N)=O)[C@@H](C)O)NC1=O | 15 nM | 0.41% | 73% |  |  | 
5 | CC(C)[C@H]1NC[C@H](CCCCN)NC(=O)[C@@H](Cc2c[nH]c3ccccc23)NC(=O)[C@H](Cc2ccc(O)cc2)NC[C@@H](NC(=O)[C@@H](N)Cc2ccc3ccccc3c2)CSSC[C@H](C(=O)N[C@H](C(N)=O)[C@@H](C)O)NC1=O |  |  |  | 291 ng/mL | 133 ng/mL | Plasma GH (Rattus norvegicus [7]): 433 ng/mL
6 | CC(C)[C@@H]1CN[C@@H](C(=O)N[C@H](C(N)=O)[C@@H](C)O)CSSC[C@H](NC(=O)[C@@H](N)Cc2ccccc2)C(=O)N[C@@H](Cc2ccc(O)cc2)C(=O)N[C@H](Cc2c[nH]c3ccccc23)CN[C@@H](CCCCN)C(=O)N1 |  |  |  | 509 ng/mL | 393 ng/mL | Plasma GH (Rattus norvegicus [8]): 325 ng/mL
7 | CC(C)[C@H]1NC(=O)[C@H](CCCCN)NC(=O)[C@@H](Cc2c[nH]c3ccccc23)NC(=O)[C@H](Cc2ccc(O)cc2)NC(=O)[C@@H](NC(=O)[C@@H](N)Cc2ccccc2)CSSC[C@H](CN[C@H](C(N)=O)[C@@H](C)O)NC1=O |  |  |  |  |  | Plasma GH (Rattus norvegicus [9]): 248 ng/mL; Plasma GH (Rattus norvegicus [10]): 156 ng/mL
8 | CC(C)[C@@H]1CN[C@H](C(=O)N[C@H](C(N)=O)[C@@H](C)O)CSSC[C@H](NC(=O)[C@H](N)Cc2ccccc2)C(=O)N[C@@H](Cc2ccc(O)cc2)C(=O)N[C@H](Cc2c[nH]c3ccccc23)CN[C@@H](CCCCN)C(=O)N1 | >1000 nM | <0.001% | 2% |  |  | 
9 | CC(C)[C@H]1NC(=O)[C@H](CCCCN)NC[C@@H](Cc2c[nH]c3ccccc23)NC(=O)[C@H](Cc2ccc(O)cc2)NC(=O)[C@@H](NC(=O)[C@@H](N)Cc2ccccc2)CSSC[C@H](C(=O)N[C@H](C(N)=O)[C@@H](C)O)NC1=O |  |  |  | 325 ng/mL | 348 ng/mL | Plasma GH (Rattus norvegicus [11]): 265 ng/mL
10 | CC(C)[C@@H]1NC(=O)[C@H](CCCCN)NC[C@@H](Cc2c[nH]c3ccccc23)NC(=O)[C@H](Cc2ccc(O)cc2)NC(=O)[C@@H](NC(=O)[C@H](N)Cc2ccccc2)CSSC[C@@H](C(=O)N[C@H](C(N)=O)[C@@H](C)O)NC1=O | 190 nM | 0.03% | 2% |  |  | 
11 | CC(C)[C@H]1NC(=O)[C@H](CCCCN)NC(=O)[C@@H](Cc2c[nH]c3ccccc23)NC(=O)[C@H](Cc2ccc(O)cc2)NC(=O)[C@@H](NC[C@@H](N)Cc2ccccc2)CSSC[C@H](C(=O)N[C@H](C(N)=O)[C@@H](C)O)NC1=O |  |  |  |  |  | Plasma GH (Rattus norvegicus [9]): 185 ng/mL; Plasma GH (Rattus norvegicus [10]): 90 ng/mL
12 | CC(C)[C@H]1NC[C@H](CCCCN)NC(=O)[C@@H](Cc2c[nH]c3ccccc23)NC(=O)[C@H](Cc2ccc(O)cc2)NC(=O)[C@@H](NC(=O)[C@@H](N)Cc2ccccc2)CSSC[C@H](C(=O)N[C@H](C(N)=O)[C@@H](C)O)NC1=O |  |  |  |  |  | Plasma GH (Rattus norvegicus [12]): 174 ng/mL; Plasma GH (Rattus norvegicus [13]): 120 ng/mL
13 | CC(C)[C@H]1NC(=O)[C@H](CCCCN)NC(=O)[C@@H](Cc2c[nH]c3ccccc23)NC[C@H](Cc2ccc(O)cc2)NC(=O)[C@@H](NC(=O)[C@@H](N)Cc2ccccc2)CSSC[C@H](C(=O)N[C@H](C(N)=O)[C@@H](C)O)NC1=O |  |  |  | 307 ng/mL | 176 ng/mL | Plasma GH (Rattus norvegicus [11]): 137 ng/mL
14 | CC(C)[C@@H]1CN[C@H](C(=O)N[C@H](C(N)=O)[C@@H](C)O)CSSC[C@H](NC(=O)[C@H](N)Cc2ccccc2)C(=O)N[C@@H](Cc2ccc(O)cc2)C(=O)N[C@H](Cc2c[nH]c3ccccc23)C(=O)N[C@@H](CCCCN)C(=O)N1 | 350 nM | 0.02% | 2% |  |  | 
15 | CC(C)[C@@H]1CN[C@@H](C(=O)N[C@H](C(N)=O)[C@@H](C)O)CSSC[C@H](NC(=O)[C@@H](N)Cc2ccccc2)C(=O)N[C@@H](Cc2ccc(O)cc2)C(=O)N[C@H](Cc2c[nH]c3ccccc23)C(=O)N[C@@H](CCCCN)C(=O)N1 |  |  |  | 381 ng/mL | 266 ng/mL | Plasma GH (Rattus norvegicus [11]): 225 ng/mL
16 | CC(C)[C@@H]1NC(=O)[C@H](CCCCN)NC(=O)[C@@H](Cc2c[nH]c3ccccc23)NC[C@H](Cc2ccc(O)cc2)NC(=O)[C@@H](NC(=O)[C@H](N)Cc2ccccc2)CSSC[C@@H](C(=O)N[C@H](C(N)=O)[C@@H](C)O)NC1=O | 9.1 nM | 0.68% | 20% |  |  | 
17 | CC(C)[C@@H]1NC(=O)[C@H](CCCCN)NC(=O)[C@@H](Cc2c[nH]c3ccccc23)NC(=O)[C@H](Cc2ccc(O)cc2)NC[C@@H](NC(=O)[C@H](N)Cc2ccccc2)CSSC[C@@H](C(=O)N[C@H](C(N)=O)[C@@H](C)O)NC1=O | 0.35 nM | 17.43% | 1960% |  |  | 
18 | CC(C)[C@H]1NC(=O)[C@H](CCCCN)NC(=O)[C@@H](Cc2c[nH]c3ccccc23)NC(=O)[C@H](Cc2ccc(O)cc2)NC[C@@H](NC(=O)[C@@H](N)Cc2ccccc2)CSSC[C@H](C(=O)N[C@H](C(N)=O)[C@@H](C)O)NC1=O |  |  |  |  |  | Plasma GH (Rattus norvegicus [4]): 146 ng/mL; Plasma GH (Rattus norvegicus [12]): 98 ng/mL
19 | CC(C)[C@@H]1NC[C@H](CCCCN)NC(=O)[C@@H](Cc2c[nH]c3ccccc23)NC(=O)[C@H](Cc2ccc(O)cc2)NC(=O)[C@@H](NC(=O)[C@H](N)Cc2ccccc2)CSSC[C@@H](C(=O)N[C@H](C(N)=O)[C@@H](C)O)NC1=O | 0.092 nM | 67.27% | 434% |  |  | 
20 | CC(C)[C@@H]1NC(=O)[C@H](CCCCN)NC(=O)[C@@H](Cc2c[nH]c3ccccc23)NC(=O)[C@H](Cc2ccc(O)cc2)NC(=O)[C@@H](NC[C@@H](N)Cc2ccccc2)CSSC[C@@H](C(=O)N[C@H](C(N)=O)[C@@H](C)O)NC1=O | 6.1 nM | 1.01% | 160% |  |  | 
